Assay results: ChEMBL document CHEMBL3525900, “Pharmacokinetics, distribution, and metabolism of [14C]sunitinib in rats, monkeys, and humans” (Drug Metab Dispos, 2012)

Legend:
[1] = system: Rattus norvegicus; assay: Apparent terminal half life as total radioactivity in female Sprague-Dawley rat plasma at 5 mg/kg, iv administered as single dose by LC/MS/MS analysis; type: ADME, organism-based; design: dose 5 mg/kg, dosed compound name [14C]Sunitinib, route intravenous; settings: in vivo
How it was run: (§1)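 Single dose of [14C]sunitinib L-malate as free base, 50 µCi/kg. IV dose was 5 mg/kg by tail vein in 5 females. Oral dose was 15 mg/kg by gavage in 3 females and 3 males. Total radioactivity was by scintillation counting. […] Cmax was read from raw data, t½ by log-linear regression, AUC by linear trapezoidal rule.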

[2] = system: Rattus norvegicus; assay: Apparent terminal half life as total radioactivity in female Sprague-Dawley rat plasma at 15 mg/kg, po administered as single dose by LC/MS/MS analysis; type: ADME, organism-based; design: dose 15 mg/kg, dosed compound name [14C]Sunitinib, route oral; settings: in vivo; how it was run: as §1
[3] = system: Large intestine; assay: Drug concentration in male Lister Hooded pigmented rat large intestine assessed as radioactivity per gram of tissue at 20 mg/kg administered as single dose via gastric gavage measured after 72 hrs by autoradiographic analysis; type: ADME, organism-based; design: dose 20 mg/kg, dosed compound name [14C]Sunitinib; settings: in vivo, po
[4] = Drug concentration in male Lister Hooded pigmented rat pituitary gland assessed as radioactivity per gram of tissue at 20 mg/kg administered as single dose via gastric gavage measured after 72 hrs by autoradiographic analysis; type: ADME, organism-based; design: dose 20 mg/kg, dosed compound name [14C]Sunitinib; settings: in vivo, po
[5] = Drug concentration in male Lister Hooded pigmented rat preputial gland assessed as radioactivity per gram of tissue at 20 mg/kg administered as single dose via gastric gavage measured after 72 hrs by autoradiographic analysis; type: ADME, organism-based; design: dose 20 mg/kg, dosed compound name [14C]Sunitinib; settings: in vivo, po
[6] = Drug recovery in feces of male Sprague-Dawley rat at 15 mg/kg, po administered as single dose during 0 to 72 hrs by liquid scintillation counting; type: ADME, organism-based; design: dose 15 mg/kg, dosed compound name [14C]Sunitinib, route oral; settings: in vivo
[7] = Drug concentration in female albino rat brown fat assessed as radioactivity per gram of tissue at 20 mg/kg administered as single dose via gastric gavage measured after 3 hrs by autoradiographic analysis; type: ADME, organism-based, Brown adipose tissue; design: dose 20 mg/kg, dosed compound name [14C]Sunitinib; settings: in vivo, po
How it was run: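 Sprague Dawley (albino) and Lister Hooded (pigmented) rats, ca 7-8 weeks old, 179-310 g, acclimated 7 days. Single gavage dose of [14C]sunitinib L-malate (15 mg freebase/kg, 100 µCi/kg). One male and one female killed by CO2 per time point: albino at 3, 6, 24, 72, 168 h; pigmented at 24, 72, 168, 336 h. Carcasses frozen in solid CO2/hexane, 30 µm sagittal sections freeze-dried. Tissue radioactivity read by quantitative whole-body autoradiography against regression of standards, mean background subtracted.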

[8] = system: Stomach; assay: Drug concentration in male Lister Hooded pigmented rat stomach assessed as radioactivity per gram of tissue at 20 mg/kg administered as single dose via gastric gavage measured after 24 hrs by autoradiographic analysis; type: ADME, organism-based; design: dose 20 mg/kg, dosed compound name [14C]Sunitinib; settings: in vivo, po
[9] = system: Pancreas; assay: Drug concentration in male Lister Hooded pigmented rat pancreas assessed as radioactivity per gram of tissue at 20 mg/kg administered as single dose via gastric gavage measured after 24 hrs by autoradiographic analysis; type: ADME, organism-based; design: dose 20 mg/kg, dosed compound name [14C]Sunitinib; settings: in vivo, po
[10] = Drug concentration in female albino rat preputial gland assessed as radioactivity per gram of tissue at 20 mg/kg administered as single dose via gastric gavage measured after 6 hrs by autoradiographic analysis; type: ADME, organism-based; design: dose 20 mg/kg, dosed compound name [14C]Sunitinib; settings: in vivo, po
How it was run: (§2)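 Sprague Dawley albino rats, ca 7-8 weeks old, dosed once by gastric gavage with [14C]sunitinib L-malate (15 mg freebase/kg, 100 µCi/kg). One male and one female killed by CO2 at 3, 6, 24, 72 and 168 h. Carcasses frozen in solid CO2/hexane, embedded and cut into 30 µm sagittal sections, then freeze-dried. Radioactivity quantified by whole-body autoradiography against standards by regression, background subtracted.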

[11] = Drug concentration in male albino rat lymph node assessed as radioactivity per gram of tissue at 20 mg/kg administered as single dose via gastric gavage measured after 3 hrs by autoradiographic analysis; type: ADME, organism-based; design: dose 20 mg/kg, dosed compound name [14C]Sunitinib; settings: in vivo, po
[12] = system: Spinal cord; assay: Drug concentration in male albino rat spinal cord assessed as radioactivity per gram of tissue at 20 mg/kg administered as single dose via gastric gavage measured after 3 hrs by autoradiographic analysis; type: ADME, organism-based; design: dose 20 mg/kg, dosed compound name [14C]Sunitinib; settings: in vivo, po
[13] = system: Small intestine; assay: Drug concentration in female albino rat small intestine assessed as radioactivity per gram of tissue at 20 mg/kg administered as single dose via gastric gavage measured after 6 hrs by autoradiographic analysis; type: ADME, organism-based; design: dose 20 mg/kg, dosed compound name [14C]Sunitinib; settings: in vivo, po
[14] = Drug concentration in male Lister Hooded pigmented rat preputial gland assessed as radioactivity per gram of tissue at 20 mg/kg administered as single dose via gastric gavage measured after 168 hrs by autoradiographic analysis; type: ADME, organism-based; design: dose 20 mg/kg, dosed compound name [14C]Sunitinib; settings: in vivo, po
[15] = system: Small intestine; assay: Drug concentration in male Lister Hooded pigmented rat small intestine assessed as radioactivity per gram of tissue at 20 mg/kg administered as single dose via gastric gavage measured after 168 hrs by autoradiographic analysis; type: ADME, organism-based; design: dose 20 mg/kg, dosed compound name [14C]Sunitinib; settings: in vivo, po
[16] = system: Spleen; assay: Drug concentration in male Lister Hooded pigmented rat spleen assessed as radioactivity per gram of tissue at 20 mg/kg administered as single dose via gastric gavage measured after 168 hrs by autoradiographic analysis; type: ADME, organism-based; design: dose 20 mg/kg, dosed compound name [14C]Sunitinib; settings: in vivo, po
[17] = system: Small intestine; assay: Drug concentration in female albino rat small intestine assessed as radioactivity per gram of tissue at 20 mg/kg administered as single dose via gastric gavage measured after 3 hrs by autoradiographic analysis; type: ADME, organism-based; design: dose 20 mg/kg, dosed compound name [14C]Sunitinib; settings: in vivo, po
[18] = system: Lung; assay: Drug concentration in female albino rat lung assessed as radioactivity per gram of tissue at 20 mg/kg administered as single dose via gastric gavage measured after 6 hrs by autoradiographic analysis; type: ADME, organism-based; design: dose 20 mg/kg, dosed compound name [14C]Sunitinib; settings: in vivo, po; how it was run: as §2
[19] = Drug concentration in female albino rat uterus assessed as radioactivity per gram of tissue at 20 mg/kg administered as single dose via gastric gavage measured after 72 hrs by autoradiographic analysis; type: ADME, organism-based; design: dose 20 mg/kg, dosed compound name [14C]Sunitinib; settings: in vivo, po
[20] = system: Zone of skin; assay: Drug concentration in male albino rat abdomen skin assessed as radioactivity per gram of tissue at 20 mg/kg administered as single dose via gastric gavage measured after 72 hrs by autoradiographic analysis; type: ADME, organism-based; design: dose 20 mg/kg, dosed compound name [14C]Sunitinib; settings: in vivo, po
[21] = system: Zone of skin; assay: Drug concentration in female albino rat abdomen skin assessed as radioactivity per gram of tissue at 20 mg/kg administered as single dose via gastric gavage measured after 24 hrs by autoradiographic analysis; type: ADME, organism-based; design: dose 20 mg/kg, dosed compound name [14C]Sunitinib; settings: in vivo, po
How it was run: (§3)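 Sprague Dawley (albino) rats, ca 7-8 weeks old, received a single gastric-gavage dose of [14C]sunitinib L-malate at 20 mg/kg (15 mg freebase/kg, 100 µCi/kg). One animal per sex killed by CO2 at 3, 6, 24, 72 and 168 h, then frozen in CO2/hexane. 30 µm sagittal sections were cut and freeze-dried. Radioactivity per gram quantified by whole-body autoradiography using regression against standards. LOQ 0.04–0.06 µg freebase equiv/g.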

[22] = Drug concentration in male albino rat lachrymal gland assessed as radioactivity per gram of tissue at 20 mg/kg administered as single dose via gastric gavage measured after 24 hrs by autoradiographic analysis; type: ADME, organism-based; design: dose 20 mg/kg, dosed compound name [14C]Sunitinib; settings: in vivo, po
[23] = Drug concentration in female albino rat bladder assessed as radioactivity per gram of tissue at 20 mg/kg administered as single dose via gastric gavage measured after 24 hrs by autoradiographic analysis; type: ADME, organism-based, Urinary bladder; design: dose 20 mg/kg, dosed compound name [14C]Sunitinib; settings: in vivo, po; how it was run: as §3
[24] = system: Kidney; assay: Drug concentration in female Lister Hooded pigmented rat kidney assessed as radioactivity per gram of tissue at 20 mg/kg administered as single dose via gastric gavage measured after 72 hrs by autoradiographic analysis; type: ADME, organism-based; design: dose 20 mg/kg, dosed compound name [14C]Sunitinib; settings: in vivo, po
How it was run: (§4)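 Lister Hooded (pigmented) rats, ca 7-8 weeks old, acclimated 7 days, given [14C]sunitinib L-malate by gastric gavage at 20 mg/kg (15 mg freebase/kg, 100 µCi/kg). One male and one female killed by CO2 at 24, 72, 168 and 336 h. Carcasses frozen in solid CO2/hexane and embedded in frozen cellulose. 30 µm sagittal cryosections were freeze-dried. Tissue radioactivity measured by quantitative whole-body autoradiography against calibration standards, with background subtracted.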

[25] = Drug concentration in female Lister Hooded pigmented rat uveal tract assessed as radioactivity per gram of tissue at 20 mg/kg administered as single dose via gastric gavage measured after 168 hrs by autoradiographic analysis; type: ADME, organism-based; design: dose 20 mg/kg, dosed compound name [14C]Sunitinib; settings: in vivo, po; how it was run: as §4

`CCN(CC)CCNC(=O)c1c(C)[nH]c(/[14CH]=C2\C(=O)Nc3ccc(F)cc32)c1C.O=C(O)C[C@H](O)C(=O)O` gave a t1/2 lambda z [1] of 10.3 h, a t1/2 lambda z [2] of 9 h and a Radiolabel recovery [3] of 0.08 ugequiv. For the same molecule, the Radiolabel recovery [4] was 1.65 ugequiv, the Radiolabel recovery [5] was 7.84 ugequiv and the Radiolabel recovery [6] was 75.2%. The Radiolabel recovery [7] was 10.63 ugequiv, the Radiolabel recovery [8] was 0.67 ugequiv and the Radiolabel recovery [9] was 1.23 ugequiv. It also gave a Radiolabel recovery [10] of 14.48 ugequiv, a Radiolabel recovery [11] of 8.86 ugequiv and a Radiolabel recovery [12] of 0.19 ugequiv. For the same molecule, the Radiolabel recovery [13] was 10.28 ugequiv, the Radiolabel recovery [14] was 0.06 ugequiv and the Radiolabel recovery [15] was 0.06 ugequiv. The Radiolabel recovery [16] was 0.06 ugequiv, the Radiolabel recovery [17] was 14.16 ugequiv and the Radiolabel recovery [18] was 16.19 ugequiv. For the same molecule, the Radiolabel recovery [19] was 0.12 ugequiv, the Radiolabel recovery [20] was 0.27 ugequiv and the Radiolabel recovery [21] was 4.16 ugequiv. It also gave a Radiolabel recovery [22] of 4.7 ugequiv, a Radiolabel recovery [23] of 0.54 ugequiv and a Radiolabel recovery [24] of 0.19 ugequiv. For the same molecule, the Radiolabel recovery [25] was 276.19 ugequiv.
